≈ marks a conversion by molar mass, not a printed value. Calls of active or inactive are those of the source. The rule behind the calls is not given here.
Legend:
[1] = system: Candida albicans; test: Antifungal activity against Candida albicans by CLSI method; format: functional, organism-based
[2] = system: Aspergillus fumigatus; test: Antifungal activity against Aspergillus fumigatus by CLSI method; format: functional, organism-based
[3] = system: Escherichia coli; test: Antibacterial activity against Escherichia coli ATCC 35218 after 16 to 20 hrs by CLSI method; format: functional, organism-based
[4] = system: Nakaseomyces glabratus; test: Antifungal activity against Candida glabrata by CLSI method; format: functional, organism-based
[5] = system: Pichia kudriavzevii; test: Antifungal activity against Candida krusei by CLSI method; format: functional, organism-based
[6] = system: Cryptococcus neoformans; test: Antifungal activity against Cryptococcus neoformans ATCC 90113 after 70 to 74 hrs by CLSI method; format: functional, organism-based
Method in brief: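 Growth inhibition of C. neoformans per the CLSI protocol. […] MIC is the lowest test concentration with no detectable growth. MFC is the lowest concentration killing 100% of the organism.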

[7] = system: SK-MEL; test: Cytotoxicity against human SK-MEL cells assessed as cell viability after 48 hrs by neutral red uptake assay; format: cell-based
Method in brief: (§1)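 Neutral red uptake assay in human cancer lines SK-MEL, KB, BT-549 and SK-OV-3 and in noncancerous mammalian kidney cells VERO and LLC-PK1. The highest tested concentration was 10 μg/mL.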

[8] = system: KB; test: Cytotoxicity against human KB cells assessed as cell viability after 48 hrs by neutral red uptake assay; format: cell-based; method in brief: as §1
[9] = system: BT-549; test: Cytotoxicity against human BT549 cells assessed as cell viability after 48 hrs by neutral red uptake assay; format: cell-based; conditions: bt-549, 48 h; method in brief: as §1
[10] = system: SK-OV-3; test: Cytotoxicity against human SKOV3 cells assessed as cell viability after 48 hrs by neutral red uptake assay; format: cell-based; conditions: sk-ov-3, 48 h; method in brief: as §1
[11] = system: Vero; test: Cytotoxicity against African green monkey Vero cells assessed as cell viability after 48 hrs by neutral red uptake assay; format: cell-based; conditions: chlorocebus sabaeus; method in brief: as §1
[12] = system: LLC-PK1; test: Cytotoxicity against pig LLC-PK1 cells assessed as cell viability after 48 hrs by neutral red uptake assay; format: cell-based, Sus scrofa; conditions: llc-pk1, 48 h; method in brief: as §1
[13] = Selectivity index, ratio of cytotoxicity for human SK-MEL cells to IC50 for Cryptococcus neoformans ATCC 90113; format: toxicity, cell-based; conditions: read-out: Selectivity Index
[14] = Selectivity index, ratio of cytotoxicity for human KB cells to IC50 for Cryptococcus neoformans ATCC 90113; format: toxicity, cell-based; conditions: read-out: Selectivity Index
[15] = Selectivity index, ratio of cytotoxicity for human BT549 cells to IC50 for Cryptococcus neoformans ATCC 90113; format: toxicity, cell-based, BT-549; conditions: read-out: Selectivity Index
[16] = Selectivity index, ratio of cytotoxicity for human SKOV3 cells to IC50 for Cryptococcus neoformans ATCC 90113; format: toxicity, cell-based, SK-OV-3; conditions: read-out: Selectivity Index
[17] = Selectivity index, ratio of cytotoxicity for African green monkey Vero cells to IC50 for Cryptococcus neoformans ATCC 90113; format: toxicity, cell-based; conditions: read-out: Selectivity Index
[18] = Selectivity index, ratio of cytotoxicity for pig LLC-PK1 cells to IC50 for Cryptococcus neoformans ATCC 90113; format: toxicity, cell-based; conditions: read-out: Selectivity Index
[19] = system: Lipid bilayer; test: Binding affinity to small unilamellar vesicles assessed as destruction of membrane by transmission electron microscopy
Method in brief: (§2)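 Small unilamellar vesicles were made by a literature method, either EYPC/EYPG or EYPC/cholesterol, and incubated with or without peptide. Samples were deposited on carbon-coated copper grids, negatively stained with 2% (w/v) phosphotungstic acid and imaged by TEM to judge vesicle integrity and morphology.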

[20] = Binding affinity to EYPC/EYPG assessed as disruption of SUVs integrity by transmission electron microscopy; method in brief: as §2
[21] = Binding affinity to EYPC/cholesterol by transmission electron microscopy; method in brief: as §2
[22] = system: Cryptococcus neoformans; test: Ratio of amphotericin B MFC to compound MFC for Cryptococcus neoformans ATCC 90113 after 70 to 74 hrs by CLSI method; format: functional
[23] = Cryptococcus neoformans, ATCC 90113

- IC50 [6, 23]: 0.07 µg/mL (≈ 0.102 µM)
- MIC [6, 23]: 0.16 µg/mL (≈ 0.232 µM)
- Activity [19]: Active
- Activity [20]: Active
- Activity [21]: inactive
SMILES: CC(C)(C)c1ccc(-c2nc(C[C@H](NC(=O)[C@@H](N)CCCNC(=N)N)C(=O)N[C@@H](CCCNC(=N)N)C(=O)NCc3ccccc3)c[nH]2)cc1
- Activity [1]: inactive
- Activity [2]: inactive
- Activity [3]: inactive
- Activity [4]: inactive
- Activity [5]: inactive
- MFC100 [6]: 0.16 µg/mL (≈ 0.232 µM)
- Activity [7]: > 10 µg/mL
- Activity [8]: > 10 µg/mL
- Activity [9]: > 10 µg/mL
- Activity [10]: > 10 µg/mL
- Activity [11]: > 10 µg/mL
- Activity [12]: > 10 µg/mL
- selectivity ratio [13]: > 143
- selectivity ratio [14]: > 143
- selectivity ratio [15]: > 143
- selectivity ratio [16]: > 143
- selectivity ratio [17]: > 143
- selectivity ratio [18]: > 143
- Ratio [22]: 8

Source: ChEMBL document CHEMBL3259662 (ACS Med Chem Lett, 2014)
